This is an account of results in ChEMBL document CHEMBL4387759, “Discovery of novel N-methyl carbazole tethered rhodanine derivatives as direct inhibitors of Mycobacterium tuberculosis InhA” (Bioorg Med Chem Lett, 2019).

In brackets after ≈: the same amount, converted by molar mass.

In data set [1] the test system is Mycobacterium tuberculosis. Kind of data set: Antimycobacterial activity against Mycobacterium tuberculosis H37Rv incubated for 5 days under aerobic condition by fluorescence assay. The format is functional, organism-based. The following applies: 120 h. In outline:
(§1)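 M. tuberculosis H37Rv grown aerobically; dual read-out assay (OD590 plus fluorescence); MIC and IC50 values reported; run at IDRI under NIAID screening programme.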

Data set [2] has as its system Vero. Put plainly: Cytotoxicity against African green monkey Vero cells measured after 72 hrs by MTS-PMS assay. The format is cell-based. The following applies: Chlorocebus sabaeus. In outline: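 Cells exposed 72 h; viability read with a non-radioactive cell proliferation assay; IC50 determined.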
On the technique in general: Formazan colour is commonly taken as a measure of viable cells.

Data set [3] deals with Mycobacterium tuberculosis. Put plainly: Antimycobacterial activity against Mycobacterium tuberculosis H37Rv. Type of data set: functional. In short, it runs like this:
as §1

Data set [4] deals with T1, Enoyl-[acyl-carrier-protein] reductase [NADH] (Mycobacterium tuberculosis) (UniProt P9WGR1).
T1 sequence (whole entry): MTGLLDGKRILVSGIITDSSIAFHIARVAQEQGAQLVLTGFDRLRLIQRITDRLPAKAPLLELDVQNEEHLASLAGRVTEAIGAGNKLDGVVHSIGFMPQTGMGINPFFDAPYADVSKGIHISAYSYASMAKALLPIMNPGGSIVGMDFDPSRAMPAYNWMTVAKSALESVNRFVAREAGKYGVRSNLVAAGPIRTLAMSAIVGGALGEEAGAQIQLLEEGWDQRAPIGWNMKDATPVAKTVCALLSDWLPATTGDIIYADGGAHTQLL
Put plainly: Inhibition of Mycobacterium tuberculosis InhA at 5 uM using DDCoA as substrate relative to control. In short, it runs like this:
(§2)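 InhA enzyme assay run in triplicate with 2-trans-dodecenoyl-CoA as substrate analogue; inhibition followed as NADH oxidation to NAD+ at 340 nm. Compounds screened at 50 μM, selected ones also at 5 μM; IC50 from 4-parameter curve fit; GEQ as reference inhibitor.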

Data set [5] is described as follows: Selectivity index, ratio of IC50 for African green monkey Vero cells to IC50 for Mycobacterium tuberculosis H37Rv. Type of data set: toxicity. As to conditions: read-out: Ratio IC50. In short, it runs like this: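 Ratio of cytotoxicity IC50 to H37Rv IC50; not calculated where H37Rv IC50 >100.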
For data set [6], the target named is T2, Enoyl-[acyl-carrier-protein] reductase [NADH] (Mycobacterium tuberculosis, UniProt P9WGR1).
T2 sequence (P9WGR1 whole entry): T1 sequence (whole entry)
Kind of data set: Inhibition of Mycobacterium tuberculosis InhA using DDCoA as substrate. In short, it runs like this:
as §2

In general, MIC refers to the least concentration at which growth counts as inhibited. Usually IC50 stands for the concentration at which inhibition is half-maximal. Broadly, the inhibition is the drop in the measured response relative to a control, in per cent.

Turning to `Cn1c2ccccc2c2cc(/C=C3\SC(=S)N(c4nnc(-c5ccc(Br)cc5)s4)C3=O)ccc21`, the MIC in data set [1] was above 100 µM. The same compound yielded a concentration for half-maximal inhibition (IC50) in data set [2] of 165 µM.
`COc1ccc(-c2csc(N/N=C/c3ccc4c(c3)c3ccccc3n4C)n2)cc1OC` came in with an MIC in data set [3] of 21 µM (≈ 9.29 µg/mL).
As to `Cn1c2ccccc2c2cc(/C=C3\SC(=S)N(c4nnc(-c5ccccc5Cl)s4)C3=O)ccc21`, the MIC in data set [1] is above 100 µM. Further, the IC50 in data set [2] is 239 µM.
On the same counts, the results for `Cc1cc(=O)[nH]c2cc(N3C(=O)/C(=C/c4ccc5c(c4)c4ccccc4n5C)SC3=S)ccc12` are above 100 µM and 277 µM.
Compound `Cn1c2ccccc2c2cc(/C=C3\SC(=S)N(c4cc(C(=O)O)cc(C(=O)O)c4)C3=O)ccc21` had an inhibition in data set [4] of 12%. The MIC in data set [1] is above 100 µM. Further, 210 µM corresponded to half-maximal inhibition in data set [2] (IC50).
With `COC(=O)c1ccc(N2C(=O)/C(=C/c3ccc4c(c3)c3ccccc3n4C)SC2=S)cc1`, in data set [1], the MIC is above 100 µM. This compound showed an IC50 in data set [2] of 222 µM.
Turning to `COc1ccc(N2C(=O)/C(=C/c3ccc4c(c3)c3ccccc3n4C)SC2=S)cc1OC`, in data set [1], the IC50 came out at 50 µM and the MIC was 50 µM (≈ 23 µg/mL). This compound yielded an IC50 in data set [2] of 261 µM. For the same compound, the selectivity ratio in data set [5] was 5.2.
For the compound `Cn1c2ccccc2c2cc(/C=C3\SC(=S)N(c4nnc(-c5ccccc5F)s4)C3=O)ccc21`, the MIC in data set [1] is above 100 µM. The compound further had a 50% inhibitory concentration (IC50) in data set [2] of 208 µM.
For `Cn1c2ccccc2c2cc(/C=C3\SC(=S)N(c4cccc(C(F)(F)F)c4)C3=O)ccc21` the same measures were above 100 µM and 167 µM.
On the same counts, the results for `Cn1c2ccccc2c2cc(/C=C3\SC(=S)N(c4nnc(-c5cccc(Cl)c5)s4)C3=O)ccc21` are above 100 µM and 193 µM.
As to `Cc1cc(=O)oc2cc(N3C(=O)/C(=C/c4ccc5c(c4)c4ccccc4n5C)SC3=S)ccc12`, in data set [1], inhibition was half-maximal at 20 µM (IC50) and the lowest concentration to inhibit growth (MIC) was 20 µM (≈ 9.65 µg/mL). Besides, half-maximal inhibition in data set [2] (IC50) was put at 296 µM. The selectivity ratio in data set [5] worked out at 14.8.
Turning to `Cn1c2ccccc2c2cc(/C=C3\SC(=S)N(c4ccc(C(=O)O)cc4)C3=O)ccc21`, the inhibition in data set [4] worked out at 54%. Besides, the IC50 in data set [6] was 2.82 µM; in data set [2] it was 263 µM. This compound also displayed an MIC in data set [1] above 100 µM.
In data set [1], `Cn1c2ccccc2c2cc(/C=C3\SC(=S)N(c4nnc(-c5ccc(Cl)cc5)s4)C3=O)ccc21` returned an MIC above 100 µM. The compound further showed a half-inhibitory concentration (IC50) in data set [2] of 245 µM.
In the case of `Cn1c2ccccc2c2cc(/C=C3\SC(=S)N(c4cccc(O)c4)C3=O)ccc21`, the inhibition in data set [4] amounted to 10%. Also, in data set [1], the IC50 worked out at 25 µM and the MIC is above 100 µM. In addition, the IC50 in data set [2] amounted to 289 µM. Further, the selectivity ratio in data set [5] is 11.6.
`COc1cccc(N2C(=O)/C(=C/c3ccc4c(c3)c3ccccc3n4C)SC2=S)c1`: the minimum inhibitory concentration (MIC) in data set [1] was above 100 µM. In data set [2], this compound yielded an IC50 of 235 µM.
In data set [1], `Cn1c2ccccc2c2cc(/C=C3\SC(=S)N(c4ccccc4)C3=O)ccc21` returned an IC50 of 75 µM and an MIC above 100 µM. The compound also returned a concentration for half-maximal inhibition (IC50) in data set [2] of 240 µM. For the same compound, the selectivity ratio in data set [5] stood at 3.2.
In turn, `COc1ccc(-c2nnc(N3C(=O)/C(=C/c4ccc5c(c4)c4ccccc4n5C)SC3=S)s2)cc1` came in with a minimal inhibitory concentration (MIC) in data set [1] above 100 µM. The compound also had an IC50 in data set [2] of 258 µM.
For `Cn1c2ccccc2c2cc(/C=C3\SC(=S)N(c4ccc(Cl)cc4)C3=O)ccc21` the same measures were above 100 µM and 213 µM.
For `COc1cc(N2C(=O)/C(=C/c3ccc4c(c3)c3ccccc3n4C)SC2=S)cc(OC)c1OC` the same measures were above 100 µM and 185 µM.
Turning to `O=C(c1ccc2[nH]ccc2c1)N1CCN(C2c3ccccc3-c3ccccc32)CC1`, the MIC in data set [1] is above 50 µM.
